From ChEMBL document CHEMBL4020800, “The design, synthesis, and anti-inflammatory evaluation of a drug-like library based on the natural product valerenic acid” (Bioorg Med Chem Lett, 2017)
Calls of active or inactive are those of the source. No cut-off for these calls is given here.

Experiments:
PBMC = test: Antiinflammatory activity in human PBMC assessed as inhibition of LPS-induced TNF-alpha production after 16 hrs by AlphaLisa assay; type: functional, cell-based
[1] = Cytotoxicity against primary human […] keratinocytes assessed as inhibition of cell viability at 10 uM preincubated for 2 hrs followed by cytokine addition measured after 72 hrs by PrestoBlue staining based fluorescence assay relative to control; set-up: species or system Keratinocyte; conditions: read-out: Imax
Keratinocyte [2] = test: Cytotoxicity against primary human […] keratinocytes assessed as inhibition of cell viability preincubated for 2 hrs followed by cytokine addition measured after 72 hrs by PrestoBlue staining based fluorescence assay
Outline: (§1)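 Primary human keratinocytes were stimulated with IL-17, and the inflammatory response was read as increased IL-8 secretion. Cell viability was measured in the same cells as a secondary readout to separate specific inhibition from cytotoxicity. Betamethasone served as the assay control. Maximal inhibition of IL-8 release or of viability was recorded alongside IC50 where calculated.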

Keratinocyte [3] = test: Antiinflammatory activity in primary human […] keratinocytes assessed as inhibition of IL-17A/TNF-alpha induced IL-8 production at 10 uM preincubated for 2 hrs followed by cytokine addition measured after 72 hrs by HTRF assay relative to control; type: functional
Keratinocyte [4] = test: Antiinflammatory activity in primary human […] keratinocytes assessed as inhibition of IL-17A/TNF-alpha induced IL-8 production preincubated for 2 hrs followed by cytokine addition measured after 72 hrs by HTRF assay; type: functional, cell-based; outline: as §1
[5] = Homo sapiens, Keratinocyte, read-out: IC50

COCCNC(=O)/C(C)=C/[C@@H]1CC[C@@H](C)[C@H]2CCC(C)=C12
inhibition (PBMC): inactive | inhibition at 72 h, 10 µM [1]: 7% | IC50 (Keratinocyte [2]; keratinocyte): Not Active | Imax (Keratinocyte [3]): 30% | IC50 (Keratinocyte [4]; keratinocyte): Not Active

CC1=C2[C@H](/C=C(\C)C(=O)NCc3ccccc3)CC[C@@H](C)[C@H]2CC1
inhibition (PBMC): inactive | inhibition at 72 h, 10 µM [1]: 72% | IC50 (Keratinocyte [2]; [5]): 9 µM | Imax (Keratinocyte [3]): 84% | IC50 (Keratinocyte [4]; [5]): 2.9 µM

CC1=C2[C@H](/C=C(\C)C(=O)NCCc3ccccc3)CC[C@@H](C)[C@H]2CC1
inhibition (PBMC): inactive | inhibition at 72 h, 10 µM [1]: 11% | IC50 (Keratinocyte [2]; keratinocyte): Not Active | Imax (Keratinocyte [3]): 64% | IC50 (Keratinocyte [4]; [5]): 7.5 µM

CC1=C2[C@H](/C=C(\C)C(=O)NCc3ccccc3F)CC[C@@H](C)[C@H]2CC1
inhibition (PBMC): inactive | inhibition at 72 h, 10 µM [1]: 72% | IC50 (Keratinocyte [2]; [5]): 8.7 µM | Imax (Keratinocyte [3]): 85% | IC50 (Keratinocyte [4]; [5]): 2.8 µM

CC1=C2[C@H](/C=C(\C)C(=O)NCCN3CCOCC3)CC[C@@H](C)[C@H]2CC1
inhibition (PBMC): inactive | inhibition at 72 h, 10 µM [1]: 12% | IC50 (Keratinocyte [2]; keratinocyte): Not Active | Imax (Keratinocyte [3]): 17% | IC50 (Keratinocyte [4]; keratinocyte): Not Active

C[C@H]1C[C@H]2[C@@H]3CCC4=CC(=O)C=C[C@]4(C)[C@@]3(F)[C@@H](O)C[C@]2(C)[C@@]1(O)C(=O)CO [BETAMETHASONE]
IC50 (Keratinocyte [2]; [5]): 0.3 µM | Imax (Keratinocyte [3]): 49%

CC1=C2[C@H](/C=C(\C)C(=O)NCCC(C)C)CC[C@@H](C)[C@H]2CC1
inhibition (PBMC): inactive | inhibition at 72 h, 10 µM [1]: 9% | IC50 (Keratinocyte [2]; keratinocyte): Not Active | Imax (Keratinocyte [3]): 22% | IC50 (Keratinocyte [4]; keratinocyte): Not Active

CC1=C2[C@H](/C=C(\C)C(=O)O)CC[C@@H](C)[C@H]2CC1 [VALERENIC ACID]
inhibition (PBMC): inactive | inhibition at 72 h, 10 µM [1]: 15% | IC50 (Keratinocyte [2]; keratinocyte): Not Active | Imax (Keratinocyte [3]): 4%

CC1=C2[C@H](/C=C(\C)C(=O)NCc3ccc(F)cc3)CC[C@@H](C)[C@H]2CC1
inhibition (PBMC): inactive | inhibition at 72 h, 10 µM [1]: 61% | IC50 (Keratinocyte [2]; [5]): 9.6 µM | Imax (Keratinocyte [3]): 70% | IC50 (Keratinocyte [4]; [5]): 4.9 µM

CC1=C2[C@H](/C=C(\C)C(=O)NCCc3ccc(F)cc3)CC[C@@H](C)[C@H]2CC1
inhibition (PBMC): inactive | inhibition at 72 h, 10 µM [1]: 17% | IC50 (Keratinocyte [2]; keratinocyte): Not Active | Imax (Keratinocyte [3]): 44% | IC50 (Keratinocyte [4]; keratinocyte): Not Active

CC1=C2[C@H](/C=C(\C)C(=O)NCCc3ccccn3)CC[C@@H](C)[C@H]2CC1
inhibition (PBMC): inactive | inhibition at 72 h, 10 µM [1]: 20% | IC50 (Keratinocyte [2]; keratinocyte): Not Active | Imax (Keratinocyte [3]): 14% | IC50 (Keratinocyte [4]; keratinocyte): Not Active

CC1=C2[C@H](/C=C(\C)C(=O)NCc3cccc(F)c3)CC[C@@H](C)[C@H]2CC1
inhibition (PBMC): inactive | inhibition at 72 h, 10 µM [1]: 67% | IC50 (Keratinocyte [2]; [5]): 9.6 µM | Imax (Keratinocyte [3]): 79% | IC50 (Keratinocyte [4]; [5]): 4.7 µM

CC1=C2[C@H](/C=C(\C)C(=O)NCCc3ccc(Br)cc3)CC[C@@H](C)[C@H]2CC1
inhibition (PBMC): inactive | inhibition at 72 h, 10 µM [1]: 24% | IC50 (Keratinocyte [2]; keratinocyte): Not Active | Imax (Keratinocyte [3]): 60% | IC50 (Keratinocyte [4]; [5]): 8.3 µM
